Tests used:
[1] = target: Epithelial discoidin domain-containing receptor 1 (Homo sapiens, UniProt Q08345); test: Inhibition of DDR1 (unknown origin) using fluorescein-poly GAT as substrate measured after 1 hr by LANCE ULTRA kinase assay
HCT-116 [2] = test: Antiproliferative activity against human HCT-116 cells overexpressing DDR1 assessed as inhibition of cell proliferation at 10 uM measured after 72 hrs by MTT assay relative to control; type: functional
In short: (§1)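 Adherent cells seeded at 3000–4000 per well, then given compound at 10 μM in 100 μL medium on day two. After 72 h, MTT added for a further 4–5 h and absorbance read at 570 nm. Percent growth inhibition taken from sample absorbance as a ratio to untreated control.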

MDA-MB-231 [3] = test: Antiproliferative activity against human MDA-MB-231 cells overexpressing DDR1 assessed as inhibition of cell proliferation at 10 uM measured after 72 hrs by MTT assay relative to control; type: functional; in short: as §1
MDA-MB-231 [4] = test: Antiproliferative activity against human MDA-MB-231 cells overexpressing DDR1 assessed as inhibition of cell proliferation measured after 72 hrs by MTT assay; type: functional, cell-based; conditions: MDA-MB-231, 72 h
In short: (§2)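 Adherent cells seeded at 3000–4000 per well and dosed the next day with a dilution series in 100 μL medium. Exposure 72 h, then MTT incubation 4–5 h and absorbance read at 570 nm. Inhibition expressed as sample/control absorbance ratio; IC50 determined only for compounds giving […] inhibition at 10 μM.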

HCT-116 [5] = test: Antiproliferative activity against human HCT-116 cells overexpressing DDR1 assessed as inhibition of cell proliferation measured after 72 hrs by MTT assay; type: functional, cell-based; conditions: HCT-116, 72 h; in short: as §2

Sequence of Epithelial discoidin domain-containing receptor 1 (Q08345 whole entry, the tested form may be a part): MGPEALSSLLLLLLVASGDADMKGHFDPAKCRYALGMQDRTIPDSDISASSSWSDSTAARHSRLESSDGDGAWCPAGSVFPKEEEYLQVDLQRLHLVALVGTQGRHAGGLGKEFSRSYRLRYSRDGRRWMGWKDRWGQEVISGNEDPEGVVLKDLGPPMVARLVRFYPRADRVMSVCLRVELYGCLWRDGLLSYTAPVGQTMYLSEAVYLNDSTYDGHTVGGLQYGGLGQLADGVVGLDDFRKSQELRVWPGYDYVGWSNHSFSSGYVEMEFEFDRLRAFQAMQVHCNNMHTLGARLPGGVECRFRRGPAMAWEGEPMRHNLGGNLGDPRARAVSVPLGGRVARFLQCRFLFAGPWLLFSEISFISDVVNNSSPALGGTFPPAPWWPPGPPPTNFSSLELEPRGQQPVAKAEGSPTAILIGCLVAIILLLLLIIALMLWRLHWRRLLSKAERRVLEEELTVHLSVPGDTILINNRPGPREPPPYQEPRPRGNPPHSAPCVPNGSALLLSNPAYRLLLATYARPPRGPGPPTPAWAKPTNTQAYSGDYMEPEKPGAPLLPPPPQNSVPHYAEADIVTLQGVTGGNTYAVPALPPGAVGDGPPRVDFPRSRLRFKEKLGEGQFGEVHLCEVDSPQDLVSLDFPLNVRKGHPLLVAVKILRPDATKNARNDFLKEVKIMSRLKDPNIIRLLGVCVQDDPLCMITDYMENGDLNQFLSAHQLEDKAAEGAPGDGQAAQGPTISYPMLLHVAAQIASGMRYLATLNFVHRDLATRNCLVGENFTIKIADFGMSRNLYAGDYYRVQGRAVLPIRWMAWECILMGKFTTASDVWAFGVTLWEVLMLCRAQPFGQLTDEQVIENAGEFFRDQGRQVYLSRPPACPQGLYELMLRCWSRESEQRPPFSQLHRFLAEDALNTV

Cc1ccc(NC(=O)c2ccc(CN3CCC(C)CC3)c(C(F)(F)F)c2)cc1Oc1ccc(-c2n[nH]c3ncnc(N)c23)cc1
IC50 [1]: 2.81 µM | inhibition at 10 µM (HCT-116 [2]): 73.7% | inhibition at 10 µM (MDA-MB-231 [3]): 42.1% | IC50 (MDA-MB-231 [4]): > 10 µM

Cc1ccc(NC(=O)c2ccc(CN3CCOCC3)c(Br)c2)cc1Oc1ccc(-c2n[nH]c3ncnc(N)c23)cc1
IC50 [1]: 2.47 µM | inhibition at 10 µM (HCT-116 [2]): 35% | IC50 (HCT-116 [5]): > 10 µM | inhibition at 10 µM (MDA-MB-231 [3]): 81.3%

Cc1ccc(NC(=O)c2ccc(CN3CCCCC3)cc2)cc1Oc1ccc(-c2n[nH]c3ncnc(N)c23)cc1
inhibition at 10 µM (HCT-116 [2]): 99.6% | IC50 (HCT-116 [5]): 2 µM | inhibition at 10 µM (MDA-MB-231 [3]): 98.7% | IC50 (MDA-MB-231 [4]): 2.68 µM

Cc1ccc(NC(=O)c2ccc(CN3CCN(C)CC3)c(C(F)(F)F)c2)cc1Oc1ccc(-c2n[nH]c3ncnc(N)c23)cc1
IC50 [1]: 0.044 µM | inhibition at 10 µM (HCT-116 [2]): 100% | IC50 (HCT-116 [5]): 4 µM | inhibition at 10 µM (MDA-MB-231 [3]): 97.9% | IC50 (MDA-MB-231 [4]): 3.36 µM

Cc1ccc(NC(=O)c2ccc(CN3CCCC3)c(C(F)(F)F)c2)cc1Oc1ccc(-c2n[nH]c3ncnc(N)c23)cc1
IC50 [1]: 1.19 µM | inhibition at 10 µM (HCT-116 [2]): 34.9% | IC50 (HCT-116 [5]): > 10 µM | inhibition at 10 µM (MDA-MB-231 [3]): 98.5%

Cc1ccc(NC(=O)c2ccc(CN3CCCCC3)c(C(F)(F)F)c2)cc1Oc1ccc(-c2n[nH]c3ncnc(N)c23)cc1
IC50 [1]: 0.975 µM | inhibition at 10 µM (HCT-116 [2]): 36.9% | IC50 (HCT-116 [5]): > 10 µM | inhibition at 10 µM (MDA-MB-231 [3]): 29.6% | IC50 (MDA-MB-231 [4]): > 10 µM

Cc1ccc(NC(=O)c2ccc(CN3CCOCC3)c(Cl)c2)cc1Oc1ccc(-c2n[nH]c3ncnc(N)c23)cc1
IC50 [1]: 2.17 µM | inhibition at 10 µM (HCT-116 [2]): 58.3% | inhibition at 10 µM (MDA-MB-231 [3]): 96.5%

Cc1ccc(NC(=O)c2ccc(CN3CCN(C)CC3)cc2)cc1Oc1ccc(-c2n[nH]c3ncnc(N)c23)cc1
IC50 [1]: 2.69 µM | inhibition at 10 µM (HCT-116 [2]): 26.7% | IC50 (HCT-116 [5]): > 10 µM | inhibition at 10 µM (MDA-MB-231 [3]): 94.5%

Cc1cn(-c2cc(NC(=O)c3ccc(C)c(Nc4nccc(-c5cccnc5)n4)c3)cc(C(F)(F)F)c2)cn1 [NILOTINIB]
inhibition at 10 µM (HCT-116 [2]): 88.1% | IC50 (HCT-116 [5]): 5.75 µM | inhibition at 10 µM (MDA-MB-231 [3]): 93.6% | IC50 (MDA-MB-231 [4]): 7.31 µM

Cc1ccc(NC(=O)c2ccc(CN3CCN(C)CC3)c(Br)c2)cc1Oc1ccc(-c2n[nH]c3ncnc(N)c23)cc1
inhibition at 10 µM (HCT-116 [2]): 99.5% | IC50 (HCT-116 [5]): 6.56 µM | inhibition at 10 µM (MDA-MB-231 [3]): 100%

Cc1ccc(NC(=O)c2cccc(CN3CCN(C)CC3)c2)cc1Oc1ccc(-c2n[nH]c3ncnc(N)c23)cc1
IC50 [1]: 1.21 µM | inhibition at 10 µM (HCT-116 [2]): 99.8% | IC50 (HCT-116 [5]): 4.47 µM | inhibition at 10 µM (MDA-MB-231 [3]): 99.3%

Cc1ccc(NC(=O)c2ccc(CN3CCOCC3)cc2)cc1Oc1ccc(-c2n[nH]c3ncnc(N)c23)cc1
inhibition at 10 µM (HCT-116 [2]): 97.2% | IC50 (HCT-116 [5]): 4.89 µM | inhibition at 10 µM (MDA-MB-231 [3]): 99% | IC50 (MDA-MB-231 [4]): 3.53 µM

Cc1ccc(NC(=O)c2ccc(CN3CCN(C)CC3)c(F)c2)cc1Oc1ccc(-c2n[nH]c3ncnc(N)c23)cc1
inhibition at 10 µM (HCT-116 [2]): 73.2% | inhibition at 10 µM (MDA-MB-231 [3]): 92.1%

CN1CCN(Cc2ccc(C(=O)Nc3cccc(Oc4ccc(-c5n[nH]c6ncnc(N)c56)cc4)c3)cc2C(F)(F)F)CC1
IC50 [1]: 0.044 µM | inhibition at 10 µM (HCT-116 [2]): 99.8% | IC50 (HCT-116 [5]): 5.96 µM | inhibition at 10 µM (MDA-MB-231 [3]): 98.2% | IC50 (MDA-MB-231 [4]): 4.29 µM

Cc1ccc(NC(=O)c2ccc(CN3CCOCC3)c(C(F)(F)F)c2)cc1Oc1ccc(-c2n[nH]c3ncnc(N)c23)cc1
IC50 [1]: 0.416 µM | inhibition at 10 µM (HCT-116 [2]): 20.5% | IC50 (HCT-116 [5]): > 10 µM | inhibition at 10 µM (MDA-MB-231 [3]): 71.3%

Cc1ccc(C(=O)Nc2ccc(CN3CCN(C)CC3)c(C(F)(F)F)c2)cc1C#Cc1cnc2ccnn2c1
IC50 [1]: 0.005 µM

Cc1ccc(NC(=O)c2ccc(CN3CCOCC3)c(F)c2)cc1Oc1ccc(-c2n[nH]c3ncnc(N)c23)cc1
IC50 [1]: 24.4 µM | inhibition at 10 µM (HCT-116 [2]): 11.1% | IC50 (HCT-116 [5]): > 10 µM | inhibition at 10 µM (MDA-MB-231 [3]): 93.1%

CCN1CCN(Cc2ccc(C(=O)Nc3ccc(C)c(Oc4ccc(-c5n[nH]c6ncnc(N)c56)cc4)c3)cc2C(F)(F)F)CC1
IC50 [1]: 0.07 µM | inhibition at 10 µM (HCT-116 [2]): 99.7% | IC50 (HCT-116 [5]): 5.48 µM | inhibition at 10 µM (MDA-MB-231 [3]): 99.3% | IC50 (MDA-MB-231 [4]): 3.85 µM

Cc1ccc(NC(=O)c2ccc(CN3CCN(C)CC3)c(Cl)c2)cc1Oc1ccc(-c2n[nH]c3ncnc(N)c23)cc1
inhibition at 10 µM (HCT-116 [2]): 99.9% | IC50 (HCT-116 [5]): 2.91 µM | inhibition at 10 µM (MDA-MB-231 [3]): 99.2% | IC50 (MDA-MB-231 [4]): 3.83 µM

Cc1ccc(NC(=O)c2ccc(CN3CCC(C)CC3)cc2)cc1Oc1ccc(-c2n[nH]c3ncnc(N)c23)cc1
inhibition at 10 µM (HCT-116 [2]): 99.9% | IC50 (HCT-116 [5]): 1.37 µM | inhibition at 10 µM (MDA-MB-231 [3]): 97.4% | IC50 (MDA-MB-231 [4]): 2.76 µM

Cc1ccc(NC(=O)c2ccc(CN3CCCC3)cc2)cc1Oc1ccc(-c2n[nH]c3ncnc(N)c23)cc1
inhibition at 10 µM (HCT-116 [2]): 100% | IC50 (HCT-116 [5]): 3.04 µM | inhibition at 10 µM (MDA-MB-231 [3]): 98.8%

CCN1CCN(Cc2ccc(C(=O)Nc3ccc(C)c(Oc4ccc(-c5n[nH]c6ncnc(N)c56)cc4)c3)cc2)CC1
inhibition at 10 µM (HCT-116 [2]): 33.6% | IC50 (HCT-116 [5]): > 10 µM | inhibition at 10 µM (MDA-MB-231 [3]): 88.7%

Cc1ccc(NC(=O)c2ccc(CN3CCN(C)CC3)c(I)c2)cc1Oc1ccc(-c2n[nH]c3ncnc(N)c23)cc1
IC50 [1]: 0.131 µM | inhibition at 10 µM (HCT-116 [2]): 99.7% | IC50 (HCT-116 [5]): 4.51 µM | inhibition at 10 µM (MDA-MB-231 [3]): 98.9% | IC50 (MDA-MB-231 [4]): 3.21 µM

Source: ChEMBL document CHEMBL4699659, “Discovery of 4-amino-1H-pyrazolo[3,4-d]pyrimidin derivatives as novel discoidin domain receptor 1 (DDR1) inhibitors” (Bioorg Med Chem, 2021)
